Measured values as given in ChEMBL document CHEMBL1765087, “Synthesis and evaluation of cardiac glycoside mimics as potential anticancer drugs” (Bioorg Med Chem, 2011).

How the values were obtained:
Sus scrofa = species: Sus scrofa; experiment: Binding affinity to pig kidney Na+/K+-ATPase assessed as inorganic phosphate release after 2 hrs
Method in brief: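 Purified pig kidney Na⁺,K⁺-ATPase (specific activity 25–30 U/mg protein) preincubated 2 h with a range of inhibitor concentrations in 130 mM NaCl, 20 mM KCl, 4 mM MgCl₂, 30 mM histidine pH 7.4, 20 °C. 3 mM ATP added, 5 min reaction, released inorganic phosphate measured. Ouabain-insensitive activity (1 mM ouabain) subtracted. K_app from hyperbolic fit.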

MCF7 = experiment: Antiproliferative activity against human MCF7 cells assessed as cell viability treated for 48 hrs followed by compound washout measured after 72 hrs by fluorometric CellTiter-Blue reagent assay; assay type: functional, cell-based
Method in brief: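 MCF-7 cells grown in DMEM Glutamax with 10% fetal calf serum, penicillin and streptomycin, 37 °C, 5% CO₂. Seeded 3000 cells/well in triplicate, cultured overnight, then given a dilution series of compound; equivalent DMSO dilution series used for normalization. 48 h exposure, then 72 h in fresh compound-free medium before viability read-out.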

SMILES	Kapp (Sus scrofa)	IC50 (MCF7)
C[C@]12CC[C@H](O)C[C@H]1CC[C@@H]1[C@@H]2CC[C@]2(C)[C@@H](C3=CC(=O)OC3)CC[C@]12O [DIGITOXIGENIN]	0.52 µM	600 nM
C[C@]12CC[C@H](SCCOCCOCCOCCS[C@H]3CC[C@@]4(C)[C@H](CC[C@@H]5[C@@H]4CC[C@]4(C)[C@@H](C6=CC(=O)OC6)CC[C@]54O)C3)C[C@H]1CC[C@@H]1[C@@H]2CC[C@]2(C)[C@@H](C3=CC(=O)OC3)CC[C@]12O	> 53 µM	13000 nM
C[C@]12CC[C@H](SCCO)C[C@H]1CC[C@@H]1[C@@H]2CC[C@]2(C)[C@@H](C3=CC(=O)OC3)CC[C@]12O	0.48 µM	200 nM
C[C@]12CC[C@H](SCCOCCO)C[C@H]1CC[C@@H]1[C@@H]2CC[C@]2(C)[C@@H](C3=CC(=O)OC3)CC[C@]12O	0.73 µM	400 nM
C[C@]12CC[C@H](SCCOCCS[C@H]3CC[C@@]4(C)[C@H](CC[C@@H]5[C@@H]4CC[C@]4(C)[C@@H](C6=CC(=O)OC6)CC[C@]54O)C3)C[C@H]1CC[C@@H]1[C@@H]2CC[C@]2(C)[C@@H](C3=CC(=O)OC3)CC[C@]12O	17.2 µM	8600 nM
C[C@]12CC[C@H](SCCS[C@H]3CC[C@@]4(C)[C@H](CC[C@@H]5[C@@H]4CC[C@]4(C)[C@@H](C6=CC(=O)OC6)CC[C@]54O)C3)C[C@H]1CC[C@@H]1[C@@H]2CC[C@]2(C)[C@@H](C3=CC(=O)OC3)CC[C@]12O	9.9 µM	7000 nM
C[C@]12CC[C@H](SCCOCCOCCOCCO)C[C@H]1CC[C@@H]1[C@@H]2CC[C@]2(C)[C@@H](C3=CC(=O)OC3)CC[C@]12O	2.1 µM	1400 nM
C[C@H]1O[C@@H](O[C@H]2[C@@H](O)C[C@H](O[C@H]3[C@@H](O)C[C@H](O[C@H]4CC[C@@]5(C)[C@H](CC[C@@H]6[C@@H]5CC[C@]5(C)[C@@H](C7=CC(=O)OC7)CC[C@]65O)C4)O[C@@H]3C)O[C@@H]2C)C[C@H](O)[C@@H]1O [DIGITOXIN]	0.99 µM	20 nM
C[C@]12CC[C@H](S)C[C@H]1CC[C@@H]1[C@@H]2CC[C@]2(C)[C@@H](C3=CC(=O)OC3)CC[C@]12O	0.42 µM	500 nM
C[C@]12CC[C@H](SCCOCCOCCO)C[C@H]1CC[C@@H]1[C@@H]2CC[C@]2(C)[C@@H](C3=CC(=O)OC3)CC[C@]12O	1.27 µM	800 nM
C[C@]12CC[C@H](SCCOCCOCCS[C@H]3CC[C@@]4(C)[C@H](CC[C@@H]5[C@@H]4CC[C@]4(C)[C@@H](C6=CC(=O)OC6)CC[C@]54O)C3)C[C@H]1CC[C@@H]1[C@@H]2CC[C@]2(C)[C@@H](C3=CC(=O)OC3)CC[C@]12O	20.5 µM	6600 nM
